Measured values from ChEMBL document CHEMBL1148642, “(2S,3S)-3-Amino-4-(3,3-difluoropyrrolidin-1-yl)-N,N-dimethyl-4-oxo-2-(4-[1,2,4]triazolo[1,5-a]-pyridin-6-ylphenyl)butanamide: a selective alpha-amino amide dipeptidyl peptidase IV inhibitor for the treatment of type 2 diabetes” (J Med Chem, 2006).

Key:
Dipeptidyl peptidase 2 = Dipeptidyl peptidase 2 (Homo sapiens, UniProt Q9UHL4); experiment: Inhibition of QPP
Dipeptidyl peptidase 8 = Dipeptidyl peptidase 8 (Homo sapiens, UniProt Q6V1X1); experiment: Inhibition of DPP8
Sequence of Dipeptidyl peptidase 8 (Q6V1X1 whole entry): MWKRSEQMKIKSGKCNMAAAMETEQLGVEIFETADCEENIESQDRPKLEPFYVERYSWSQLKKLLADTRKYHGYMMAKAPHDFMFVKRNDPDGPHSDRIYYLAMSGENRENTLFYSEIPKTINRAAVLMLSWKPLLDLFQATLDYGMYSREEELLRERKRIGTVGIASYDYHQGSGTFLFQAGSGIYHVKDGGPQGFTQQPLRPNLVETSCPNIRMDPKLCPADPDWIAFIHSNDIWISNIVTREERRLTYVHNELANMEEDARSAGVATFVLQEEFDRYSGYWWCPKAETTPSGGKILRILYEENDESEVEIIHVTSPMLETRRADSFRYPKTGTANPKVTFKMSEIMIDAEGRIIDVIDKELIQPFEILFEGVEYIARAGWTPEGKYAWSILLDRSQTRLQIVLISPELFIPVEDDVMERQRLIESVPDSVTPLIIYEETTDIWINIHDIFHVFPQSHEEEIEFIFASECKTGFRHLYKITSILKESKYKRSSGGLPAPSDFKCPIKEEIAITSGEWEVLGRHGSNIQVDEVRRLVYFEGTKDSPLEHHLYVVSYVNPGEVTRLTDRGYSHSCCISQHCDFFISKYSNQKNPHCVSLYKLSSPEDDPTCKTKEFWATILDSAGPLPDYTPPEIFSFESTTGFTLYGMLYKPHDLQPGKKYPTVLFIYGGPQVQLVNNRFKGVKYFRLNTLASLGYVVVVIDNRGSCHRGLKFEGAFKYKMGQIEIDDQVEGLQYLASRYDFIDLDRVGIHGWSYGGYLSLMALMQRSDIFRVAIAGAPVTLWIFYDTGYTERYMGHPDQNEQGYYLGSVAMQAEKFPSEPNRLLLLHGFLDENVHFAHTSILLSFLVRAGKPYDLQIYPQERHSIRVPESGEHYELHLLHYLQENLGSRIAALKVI

Dipeptidyl peptidase 9 = Dipeptidyl peptidase 9 (Homo sapiens, UniProt Q86TI2); experiment: Inhibition of DPP9
Sequence of Dipeptidyl peptidase 9 (Q86TI2 whole entry): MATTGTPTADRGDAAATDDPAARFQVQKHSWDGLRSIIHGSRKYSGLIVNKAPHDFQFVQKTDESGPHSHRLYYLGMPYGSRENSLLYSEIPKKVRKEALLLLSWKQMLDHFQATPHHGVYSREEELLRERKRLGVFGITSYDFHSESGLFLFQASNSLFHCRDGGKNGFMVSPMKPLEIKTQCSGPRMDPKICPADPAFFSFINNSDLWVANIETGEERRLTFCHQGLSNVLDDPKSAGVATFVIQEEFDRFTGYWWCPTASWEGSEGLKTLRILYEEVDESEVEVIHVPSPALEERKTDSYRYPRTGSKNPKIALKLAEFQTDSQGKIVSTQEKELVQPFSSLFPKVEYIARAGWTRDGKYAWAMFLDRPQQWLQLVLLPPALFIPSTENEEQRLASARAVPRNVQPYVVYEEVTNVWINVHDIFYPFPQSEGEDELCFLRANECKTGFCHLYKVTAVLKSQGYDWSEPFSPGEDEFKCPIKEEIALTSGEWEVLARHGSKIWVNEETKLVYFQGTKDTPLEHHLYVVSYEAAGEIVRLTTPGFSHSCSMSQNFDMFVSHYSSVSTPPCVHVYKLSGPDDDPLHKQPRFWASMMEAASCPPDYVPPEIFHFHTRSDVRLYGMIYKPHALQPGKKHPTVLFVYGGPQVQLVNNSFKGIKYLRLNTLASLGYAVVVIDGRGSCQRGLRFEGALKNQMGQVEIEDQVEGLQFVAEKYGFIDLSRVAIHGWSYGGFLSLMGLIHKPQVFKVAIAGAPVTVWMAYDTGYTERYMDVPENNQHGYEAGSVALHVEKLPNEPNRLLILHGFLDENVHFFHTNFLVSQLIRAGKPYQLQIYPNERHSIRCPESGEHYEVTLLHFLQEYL

Prolyl endopeptidase FAP = molecular target: T1, Prolyl endopeptidase FAP (Homo sapiens, UniProt Q12884); experiment: Inhibition of FAP
T1 sequence (Q12884 whole entry): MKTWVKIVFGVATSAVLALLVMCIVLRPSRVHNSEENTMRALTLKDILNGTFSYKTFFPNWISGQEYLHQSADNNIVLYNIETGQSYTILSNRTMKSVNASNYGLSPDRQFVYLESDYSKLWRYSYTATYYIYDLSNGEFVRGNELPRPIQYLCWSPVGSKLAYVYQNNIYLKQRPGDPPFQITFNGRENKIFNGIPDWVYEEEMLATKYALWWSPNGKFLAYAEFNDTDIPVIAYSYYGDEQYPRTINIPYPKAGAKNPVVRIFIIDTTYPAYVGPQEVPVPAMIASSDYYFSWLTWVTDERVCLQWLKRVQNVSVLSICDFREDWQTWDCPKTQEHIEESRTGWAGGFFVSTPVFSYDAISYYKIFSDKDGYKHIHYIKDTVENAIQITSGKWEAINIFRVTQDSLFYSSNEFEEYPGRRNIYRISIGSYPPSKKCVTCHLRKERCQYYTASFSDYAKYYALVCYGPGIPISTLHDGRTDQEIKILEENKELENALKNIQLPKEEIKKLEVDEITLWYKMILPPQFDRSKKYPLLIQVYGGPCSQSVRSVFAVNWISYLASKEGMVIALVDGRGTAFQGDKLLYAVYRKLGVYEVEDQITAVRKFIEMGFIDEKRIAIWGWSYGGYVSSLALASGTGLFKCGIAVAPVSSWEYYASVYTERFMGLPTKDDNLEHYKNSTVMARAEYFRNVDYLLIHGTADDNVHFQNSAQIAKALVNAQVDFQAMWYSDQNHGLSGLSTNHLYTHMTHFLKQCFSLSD

Xaa-Pro aminopeptidase 1 = Xaa-Pro aminopeptidase 1 (Homo sapiens, UniProt Q9NQW7); experiment: Inhibition of aminopeptidase P
Sequence of Xaa-Pro aminopeptidase 1 (Q9NQW7 whole entry): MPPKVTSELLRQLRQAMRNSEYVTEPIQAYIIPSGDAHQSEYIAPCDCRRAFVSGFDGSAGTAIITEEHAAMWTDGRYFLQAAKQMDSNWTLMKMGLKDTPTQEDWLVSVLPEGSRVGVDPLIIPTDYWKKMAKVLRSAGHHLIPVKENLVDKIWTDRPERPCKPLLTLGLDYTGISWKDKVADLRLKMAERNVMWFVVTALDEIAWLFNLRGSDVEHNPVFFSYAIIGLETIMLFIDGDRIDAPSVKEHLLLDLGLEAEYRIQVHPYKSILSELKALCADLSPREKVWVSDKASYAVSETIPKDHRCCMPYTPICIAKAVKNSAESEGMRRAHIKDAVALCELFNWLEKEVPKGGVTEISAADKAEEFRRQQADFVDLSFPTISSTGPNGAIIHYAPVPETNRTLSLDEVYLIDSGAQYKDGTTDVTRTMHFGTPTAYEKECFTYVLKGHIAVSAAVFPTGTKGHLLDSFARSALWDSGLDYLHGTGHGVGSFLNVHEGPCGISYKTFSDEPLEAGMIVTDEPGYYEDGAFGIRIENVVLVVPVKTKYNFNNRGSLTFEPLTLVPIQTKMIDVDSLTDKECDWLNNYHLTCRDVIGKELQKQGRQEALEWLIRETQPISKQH

Xaa-Pro dipeptidase = molecular target: T2, Xaa-Pro dipeptidase (Homo sapiens, UniProt P12955); experiment: Inhibition of prolidase
T2 sequence (P12955 whole entry): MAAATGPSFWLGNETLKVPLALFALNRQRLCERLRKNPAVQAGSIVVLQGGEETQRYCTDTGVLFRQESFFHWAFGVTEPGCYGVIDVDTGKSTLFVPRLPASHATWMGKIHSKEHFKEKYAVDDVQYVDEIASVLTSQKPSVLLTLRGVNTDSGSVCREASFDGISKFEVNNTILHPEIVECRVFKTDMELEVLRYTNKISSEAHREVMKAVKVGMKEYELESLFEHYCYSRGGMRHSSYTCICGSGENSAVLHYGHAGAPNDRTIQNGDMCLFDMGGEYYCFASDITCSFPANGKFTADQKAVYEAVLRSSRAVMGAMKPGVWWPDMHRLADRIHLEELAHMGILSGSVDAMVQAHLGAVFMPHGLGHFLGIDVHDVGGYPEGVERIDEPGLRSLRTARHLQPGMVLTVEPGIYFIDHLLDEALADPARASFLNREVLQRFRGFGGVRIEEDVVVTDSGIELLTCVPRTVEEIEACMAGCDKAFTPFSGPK

[1] = Half life in rat at 1 mg/kg, iv or 2 mg/kg, po; format: ADME, organism-based; conditions: in vivo
Rattus norvegicus = experiment: AUC in rat at 2 mg/kg, po normalized to 1 mg/kg; format: ADME, organism-based, Plasma; conditions: in vivo
[2] = Cmax in rat at 2 mg/kg, po; format: ADME, organism-based; parameters: dose 2 mg/kg, route oral; conditions: in vivo
[3] = Plasma clearance in rat at 1 mg/kg, iv or 2 mg/kg, po; format: ADME, organism-based
[4] = Plasma clearance in dog at 1 mg/kg, iv or 2 mg/kg, po; format: ADME, organism-based, Canis lupus familiaris
[5] = Half life in dog at 1 mg/kg, iv or 2 mg/kg, po; format: ADME, organism-based, Canis lupus familiaris; conditions: in vivo
Canis familiaris = experiment: AUC in dog at 2 mg/kg, po normalized to 1 mg/kg; format: ADME, organism-based, Canis lupus familiaris, Plasma; conditions: in vivo
[6] = Cmax in dog at 2 mg/kg, po; format: ADME, organism-based, Canis lupus familiaris; parameters: dose 2 mg/kg, route oral; conditions: in vivo
Dipeptidyl peptidase 4 [7] = molecular target: T3, Dipeptidyl peptidase 4 (Homo sapiens, UniProt P27487); experiment: Inhibition of DPP4
T3 sequence (P27487 whole entry): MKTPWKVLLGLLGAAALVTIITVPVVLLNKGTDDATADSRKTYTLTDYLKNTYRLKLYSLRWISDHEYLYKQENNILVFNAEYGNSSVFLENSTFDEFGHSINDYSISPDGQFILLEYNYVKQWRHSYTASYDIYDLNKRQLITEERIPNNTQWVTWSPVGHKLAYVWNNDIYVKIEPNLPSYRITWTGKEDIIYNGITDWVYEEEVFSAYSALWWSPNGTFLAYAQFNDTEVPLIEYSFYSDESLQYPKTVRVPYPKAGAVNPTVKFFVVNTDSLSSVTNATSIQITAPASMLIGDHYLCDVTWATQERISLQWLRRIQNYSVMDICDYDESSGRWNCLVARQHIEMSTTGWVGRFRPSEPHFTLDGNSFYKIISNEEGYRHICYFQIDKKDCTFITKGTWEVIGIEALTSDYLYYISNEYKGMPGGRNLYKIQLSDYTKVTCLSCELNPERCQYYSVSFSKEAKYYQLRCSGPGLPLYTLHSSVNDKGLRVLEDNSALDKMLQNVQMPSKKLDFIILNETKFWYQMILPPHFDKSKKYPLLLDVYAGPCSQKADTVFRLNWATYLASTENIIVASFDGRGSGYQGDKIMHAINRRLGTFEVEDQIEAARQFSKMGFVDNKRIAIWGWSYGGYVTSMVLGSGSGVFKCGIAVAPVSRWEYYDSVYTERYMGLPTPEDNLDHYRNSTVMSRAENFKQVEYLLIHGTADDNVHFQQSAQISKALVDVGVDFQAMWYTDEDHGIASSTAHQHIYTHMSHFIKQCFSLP

Dipeptidyl peptidase 4 [8] = molecular target: T3, Dipeptidyl peptidase 4; experiment: Inhibition of DPP4 in presence of 50% human serum
[9] = Bioavailability in rat at 1 mg/kg, iv and 2 mg/kg, po; format: ADME, organism-based; conditions: in vivo
[10] = Bioavailability in dog at 1 mg/kg, iv and 2 mg/kg, po; format: ADME, organism-based, Canis lupus familiaris; conditions: in vivo
[11] = molecular target: Voltage-dependent L-type calcium channel subunit alpha-1S (Oryctolagus cuniculus, UniProt P07293); experiment: Inhibition of rabbit skeletal muscle L-type calcium channel
Sequence of Voltage-dependent L-type calcium channel subunit alpha-1S (P07293 whole entry): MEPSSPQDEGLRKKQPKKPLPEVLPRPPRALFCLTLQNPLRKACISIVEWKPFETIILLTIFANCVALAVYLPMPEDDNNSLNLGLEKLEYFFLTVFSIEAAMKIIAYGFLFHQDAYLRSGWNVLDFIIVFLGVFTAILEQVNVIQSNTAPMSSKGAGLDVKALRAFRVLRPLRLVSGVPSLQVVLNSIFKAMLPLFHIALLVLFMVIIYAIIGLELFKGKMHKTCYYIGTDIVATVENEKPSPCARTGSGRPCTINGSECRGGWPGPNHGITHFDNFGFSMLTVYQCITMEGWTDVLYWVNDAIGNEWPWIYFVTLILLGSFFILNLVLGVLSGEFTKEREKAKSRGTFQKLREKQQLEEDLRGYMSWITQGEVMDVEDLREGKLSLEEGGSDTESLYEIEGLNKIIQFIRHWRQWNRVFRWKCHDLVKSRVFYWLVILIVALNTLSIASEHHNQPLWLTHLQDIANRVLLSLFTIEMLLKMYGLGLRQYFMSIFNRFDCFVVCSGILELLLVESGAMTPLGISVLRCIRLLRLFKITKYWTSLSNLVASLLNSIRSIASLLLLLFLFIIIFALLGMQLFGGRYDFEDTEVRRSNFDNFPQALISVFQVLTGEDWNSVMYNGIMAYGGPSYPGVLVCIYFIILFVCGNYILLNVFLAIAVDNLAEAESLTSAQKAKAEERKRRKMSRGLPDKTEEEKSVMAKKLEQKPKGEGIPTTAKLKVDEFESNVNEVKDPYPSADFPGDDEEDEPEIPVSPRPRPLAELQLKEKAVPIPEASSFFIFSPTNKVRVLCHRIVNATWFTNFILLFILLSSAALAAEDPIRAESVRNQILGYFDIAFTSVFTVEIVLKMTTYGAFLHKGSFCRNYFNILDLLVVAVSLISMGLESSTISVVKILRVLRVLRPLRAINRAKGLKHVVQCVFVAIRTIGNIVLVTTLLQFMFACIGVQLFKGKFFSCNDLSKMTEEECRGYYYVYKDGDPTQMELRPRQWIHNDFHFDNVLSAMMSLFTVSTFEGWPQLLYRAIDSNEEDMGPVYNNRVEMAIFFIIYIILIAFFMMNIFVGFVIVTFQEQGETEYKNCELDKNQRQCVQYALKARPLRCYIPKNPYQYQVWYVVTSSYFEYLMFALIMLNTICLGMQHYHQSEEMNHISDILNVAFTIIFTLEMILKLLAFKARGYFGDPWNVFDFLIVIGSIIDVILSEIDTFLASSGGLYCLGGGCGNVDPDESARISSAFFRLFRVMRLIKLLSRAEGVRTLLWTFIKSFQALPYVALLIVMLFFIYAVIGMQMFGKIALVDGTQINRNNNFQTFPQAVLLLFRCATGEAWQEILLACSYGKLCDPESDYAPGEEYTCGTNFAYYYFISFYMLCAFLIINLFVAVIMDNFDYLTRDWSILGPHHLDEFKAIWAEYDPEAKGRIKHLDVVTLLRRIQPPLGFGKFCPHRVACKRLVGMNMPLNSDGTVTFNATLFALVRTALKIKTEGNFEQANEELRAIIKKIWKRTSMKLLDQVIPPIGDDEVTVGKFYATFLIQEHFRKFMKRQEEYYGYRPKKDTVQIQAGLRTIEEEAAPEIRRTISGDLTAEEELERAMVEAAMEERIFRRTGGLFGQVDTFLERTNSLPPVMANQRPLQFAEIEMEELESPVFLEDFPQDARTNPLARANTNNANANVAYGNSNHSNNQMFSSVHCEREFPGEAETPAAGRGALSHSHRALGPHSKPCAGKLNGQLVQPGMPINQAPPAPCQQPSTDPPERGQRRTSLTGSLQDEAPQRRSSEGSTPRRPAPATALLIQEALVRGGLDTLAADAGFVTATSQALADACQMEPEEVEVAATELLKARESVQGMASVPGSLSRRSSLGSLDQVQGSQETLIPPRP
In short: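 Rabbit skeletal muscle membranes (40-70 µg) with [3H]-diltiazem (20 nM final) in 50 mM Tris pH 7.4. Serially diluted compound added; incubated 60 min at room temperature with shaking. Filtered through PEI-soaked filters, washed three times with ice-cold buffer, then counted. Nonspecific binding in 20 µM unlabeled diltiazem; total binding with DMSO only.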

[12] = molecular target: Sodium channel protein type 5 subunit alpha (Homo sapiens, UniProt Q14524); experiment: Inhibition of human cardiac sodium channel
In short: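 Membranes from HEK293 cells stably expressing human cardiac Na+ channel hNav1.5 (40-80 µg), with [3H]-BPBTS (1 nM final), in 20 mM Tris-HCl pH 7.4 with 0.01 mg/mL bacitracin. Incubated 16 h at room temperature with shaking, then filtered and scintillation counted. Nonspecific binding was taken with 5 µM unlabeled ligand; total binding with DMSO only.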

[13] = molecular target: Voltage-gated inwardly rectifying potassium channel KCNH2 (Homo sapiens, UniProt Q12809); experiment: Inhibition of hERG; format: toxicity

IC50 (Dipeptidyl peptidase 2) [µM] | IC50 (Dipeptidyl peptidase 8) [µM] | IC50 (Dipeptidyl peptidase 9) [µM] | IC50 (Prolyl endopeptidase FAP) [µM] | IC50 (Xaa-Pro aminopeptidase 1) [µM] | IC50 (Xaa-Pro dipeptidase) [µM] | half-life [1] [h] | AUC (Rattus norvegicus) [µM·h] | Cmax [2] [µM] | clearance [3] [mL/min/kg] | clearance [4] [mL/min/kg] | half-life [5] [h] | AUC (Canis familiaris) [µM·h] | Cmax [6] [µM] | IC50 (Dipeptidyl peptidase 4 [7]) [µM] | IC50 (Dipeptidyl peptidase 4 [8]) [µM] | bioavailability [9] [%] | Compound | also measured
> 100 | > 100 | > 100 | > 40 | > 40 | > 40 | 2 | 2.4 | 2.3 | 7 | 3.1 | 2.4 | 12 | 6.6 | – | – | – | CN(C)C(=O)[C@@H](c1ccc(-c2ccc3ncnn3c2)cc1)[C@H](N)C(=O)N1CC[C@H](F)C1.O=C(O)C(F)(F)F | –
> 100 | > 100 | > 100 | > 40 | > 40 | > 40 | – | – | – | – | – | – | – | – | 0.15 | 0.64 | – | Cc1cc(-c2ccc([C@H](C(=O)N(C)C)[C@H](N)C(=O)N3CC[C@H](F)C3)cc2)cn2ncnc12 | –
> 100 | > 100 | > 100 | > 40 | > 40 | > 40 | – | – | – | – | – | – | – | – | 0.0086 | 0.061 | – | Cc1c(-c2ccc([C@H](C(=O)N(C)C)[C@H](N)C(=O)N3CC[C@H](F)C3)cc2)ccc2ncnn12 | –
> 100 | > 100 | > 100 | > 40 | > 40 | > 40 | – | – | – | – | – | – | – | – | 0.013 | 0.133 | – | CN(C)C(=O)[C@@H](c1ccc(-c2ccc3nccn3c2)cc1)[C@H](N)C(=O)N1CC[C@H](F)C1 | –
> 100 | > 100 | > 100 | > 40 | > 40 | > 40 | 1.1 | 0.009 | 0.008 | 34 | – | – | – | – | 0.0041 | 0.016 | 0.76 | CN(C)C(=O)[C@@H](c1ccc(-c2ccc3nncn3c2)cc1)[C@H](N)C(=O)N1CC[C@H](F)C1.O=C(O)C(F)(F)F | –
> 100 | > 100 | > 100 | > 40 | > 40 | > 40 | – | – | – | – | – | – | – | – | 0.013 | 0.177 | – | CN(C)C(=O)[C@@H](c1ccc(-c2ccc3nccn3n2)cc1)[C@H](N)C(=O)N1CC[C@H](F)C1 | –
> 100 | > 100 | > 100 | > 40 | > 40 | > 40 | – | – | – | – | – | – | – | – | 0.022 | 0.223 | – | Cc1nc2ccc(-c3ccc([C@H](C(=O)N(C)C)[C@H](N)C(=O)N4CC[C@H](F)C4)cc3)cn2n1 | –

Continued, compound first:

Compound | IC50 (Dipeptidyl peptidase 2) [µM] | IC50 (Dipeptidyl peptidase 8) [µM] | IC50 (Dipeptidyl peptidase 9) [µM] | IC50 (Prolyl endopeptidase FAP) [µM] | IC50 (Xaa-Pro aminopeptidase 1) [µM] | IC50 (Xaa-Pro dipeptidase) [µM] | half-life [1] [h] | AUC (Rattus norvegicus) [µM·h] | Cmax [2] [µM] | clearance [3] [mL/min/kg] | clearance [4] [mL/min/kg] | half-life [5] [h] | AUC (Canis familiaris) [µM·h] | Cmax [6] [µM] | IC50 (Dipeptidyl peptidase 4 [7]) [µM] | IC50 (Dipeptidyl peptidase 4 [8]) [µM] | bioavailability [9] [%] | also measured
CN(C)C(=O)[C@@H](c1ccc(-c2ccn3nccc3n2)cc1)[C@H](N)C(=O)N1CCC(F)(F)C1.O=C(O)C(F)(F)F | 18 | > 100 | > 100 | > 40 | > 40 | > 40 | 2.7 | 24 | 8.9 | 1.4 | 1 | 3.1 | 38 | 22 | 0.0075 | 0.057 | 79 | bioavailability [10]: 100%; IC50 [11]: 15 µM; IC50 [12]: 60 µM
CN(C)C(=O)[C@@H](c1ccc(-c2ccn3nccc3n2)cc1)[C@H](N)C(=O)N1CC[C@H](F)C1.O=C(O)C(F)(F)F | 63 | > 100 | > 100 | > 40 | > 40 | > 40 | 4.3 | 5.6 | 3.9 | 3.3 | – | – | – | – | 0.008 | 0.053 | 46 | –
CN(C)C(=O)[C@@H](c1ccc(-c2ccn3ncnc3c2)cc1)[C@H](N)C(=O)N1CCC(F)(F)C1.O=C(O)C(F)(F)F | 26 | > 100 | > 100 | > 40 | > 40 | > 40 | 1.1 | 15 | 7.8 | 1.8 | 1.5 | 3.4 | 20 | 9.5 | 0.0062 | 0.034 | 69 | bioavailability [10]: 81%; IC50 [11]: 54 µM; IC50 [13]: 16 µM; IC50 [12]: > 100 µM
CN(C)C(=O)[C@@H](c1ccc(-c2ccn3ncnc3c2)cc1)[C@H](N)C(=O)N1CC[C@H](F)C1.O=C(O)C(F)(F)F | 14 | > 100 | > 100 | > 40 | > 40 | > 40 | 1.7 | 0.83 | 0.6 | 10 | – | – | – | – | 0.0053 | 0.035 | 21 | –
CN(C)C(=O)[C@@H](c1ccc(-c2ccc(=O)n(C)c2)cc1)[C@H](N)C(=O)N1CC[C@H](F)C1.O=C(O)C(F)(F)F | > 100 | > 100 | > 100 | > 40 | > 40 | > 40 | 1.2 | 0.048 | 0.021 | 15 | – | – | – | – | 0.008 | 0.079 | 2 | –
CN(C)C(=O)[C@@H](c1ccc(-c2ccc3ncnn3c2)cc1)[C@H](N)C(=O)N1CC(F)C1.O=C(O)C(F)(F)F | > 100 | > 100 | > 100 | > 40 | > 40 | > 40 | 2.1 | 2.2 | 2.4 | 7.3 | 6.1 | 2 | 6.9 | 4 | 0.0027 | 0.041 | 37 | bioavailability [10]: 100%
CN(C)C(=O)[C@@H](c1ccc(-c2ccc3ncnn3c2)cc1)[C@H](N)C(=O)N1CCCC1.O=C(O)C(F)(F)F | > 100 | > 100 | 14 | > 40 | > 40 | > 40 | 1.6 | 2.9 | 2.1 | 7.7 | 5.9 | 1.1 | 6.8 | 5.9 | 0.0052 | 0.063 | 46 | bioavailability [10]: 98%
